Measured values as given in ChEMBL document CHEMBL4014343 (J Med Chem, 2017).
Activity calls are given as the source filed them. No cut-off for these calls is given here.

How the values were obtained:
[1] = target: Glycogen synthase kinase-3 beta (Homo sapiens, UniProt P49841); assay: Inhibition of human N-terminal GST/His6-tagged GSK3beta (M1 to T420 residues) expressed in baculovirus infected sf9 cells at 1 uM using RBER-IRStide as substrate by filter binding assay
In short: (§1)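 Single-point profiling at 1 μM in a 22-kinase panel, performed externally by ProQinase; activity read as residual percent of control.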

[2] = target: Cyclin-dependent kinase 5/CDK5 activator 1 (Homo sapiens) (UniProt Q00535+Q15078); assay: Inhibition of recombinant human N-terminal GST-tagged CDK5 (M1 to P292 residues)/p35NCK (M1 to R307 residues) expressed in baculovirus infected sf9 cells at 1 uM using RB-CTF as substrate by filter binding assay; in short: as §1
Cyclin-dependent kinase 5/CDK5 activator 1 (Homo sapiens), sequence (Q00535 whole entry, the tested form may be a part): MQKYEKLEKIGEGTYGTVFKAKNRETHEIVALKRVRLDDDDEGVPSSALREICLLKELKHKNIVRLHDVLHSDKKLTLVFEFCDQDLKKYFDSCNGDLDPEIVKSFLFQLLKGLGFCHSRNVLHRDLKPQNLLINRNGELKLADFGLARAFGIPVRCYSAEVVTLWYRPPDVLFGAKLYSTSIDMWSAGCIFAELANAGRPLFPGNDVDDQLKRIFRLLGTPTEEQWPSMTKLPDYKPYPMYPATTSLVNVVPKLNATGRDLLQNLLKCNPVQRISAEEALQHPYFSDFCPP
Cyclin-dependent kinase 5/CDK5 activator 1 (Homo sapiens), sequence (Q15078 99-307 partner limits assumed): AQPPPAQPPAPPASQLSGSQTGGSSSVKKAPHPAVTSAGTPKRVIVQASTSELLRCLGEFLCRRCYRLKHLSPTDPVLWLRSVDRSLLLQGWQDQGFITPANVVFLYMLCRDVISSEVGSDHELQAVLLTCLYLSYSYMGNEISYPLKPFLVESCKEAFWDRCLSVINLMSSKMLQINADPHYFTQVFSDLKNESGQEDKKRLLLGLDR

[3] = target: Fibroblast growth factor receptor 1 (Homo sapiens) (UniProt P11362); assay: Inhibition of human N-terminal GST/His6-tagged FGFR1 (G400 to R820 residues) expressed in baculovirus infected sf9 cells at 1 uM using Poly(Glu,Tyr)4:1 as substrate by filter binding assay; in short: as §1
Fibroblast growth factor receptor 1 (Homo sapiens), sequence (P11362 22-822 limits assumed): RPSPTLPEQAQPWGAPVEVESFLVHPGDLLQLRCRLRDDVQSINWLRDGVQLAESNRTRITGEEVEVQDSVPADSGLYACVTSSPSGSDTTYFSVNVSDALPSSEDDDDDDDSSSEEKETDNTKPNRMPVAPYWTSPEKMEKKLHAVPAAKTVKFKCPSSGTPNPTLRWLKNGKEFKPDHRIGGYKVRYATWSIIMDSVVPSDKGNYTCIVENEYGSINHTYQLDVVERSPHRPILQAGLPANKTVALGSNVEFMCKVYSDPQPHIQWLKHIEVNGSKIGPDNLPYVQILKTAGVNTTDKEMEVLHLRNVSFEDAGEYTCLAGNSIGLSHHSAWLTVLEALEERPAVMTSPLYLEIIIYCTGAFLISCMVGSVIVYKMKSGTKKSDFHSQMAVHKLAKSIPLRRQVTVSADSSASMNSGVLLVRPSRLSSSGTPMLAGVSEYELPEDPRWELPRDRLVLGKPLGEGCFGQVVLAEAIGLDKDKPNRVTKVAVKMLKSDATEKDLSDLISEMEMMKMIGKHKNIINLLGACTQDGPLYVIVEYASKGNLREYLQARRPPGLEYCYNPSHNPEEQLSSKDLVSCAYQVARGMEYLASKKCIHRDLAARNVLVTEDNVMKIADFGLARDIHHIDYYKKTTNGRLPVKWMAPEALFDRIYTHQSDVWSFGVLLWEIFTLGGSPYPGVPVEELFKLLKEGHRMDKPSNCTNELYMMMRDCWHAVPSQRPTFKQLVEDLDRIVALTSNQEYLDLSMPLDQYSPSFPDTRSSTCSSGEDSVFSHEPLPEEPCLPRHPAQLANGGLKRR

[4] = tested on: MCF7; assay: Cell cycle arrest in human MCF7 cells assessed as accumulation at G2/M phase up to 1 uM after 24 to 48 hrs by propidium iodide staining based FACS analysis; assay type: functional
In short: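 MCF7 cells grown 24 h in DMEM with 10% FBS and 1% PS, then exposed to 1 μM for 24 and 48 h. Pellets fixed in 70% ethanol for at least 24 h, washed twice in ice-cold PBS, treated with RNase A (50 μg/mL, 1 h, 37 °C), stained with PI (50 μg/mL, 5 min), and DNA content read by FACS.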

[5] = tested on: K562; assay: Growth inhibition of human K562 cells incubated for 48 hrs by sulforhodamine B assay; assay type: functional, cell-based
[6] = tested on: SR; assay: Growth inhibition of human SR cells incubated for 48 hrs by sulforhodamine B assay; assay type: functional, cell-based
In short: (§2)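 NCI-60 panel growth inhibition, run by the U.S. National Cancer Institute; GI50 values are means of two test series.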

[7] = tested on: NCI-H23; assay: Growth inhibition of human NCI-H23 cells incubated for 48 hrs by sulforhodamine B assay; assay type: functional, cell-based
[8] = tested on: SW-620; assay: Growth inhibition of human SW620 cells incubated for 48 hrs by sulforhodamine B assay; assay type: functional, cell-based; in short: as §2
[9] = tested on: NCI/ADR-RES; assay: Growth inhibition of human NCI/ADR-RES cells incubated for 48 hrs by sulforhodamine B assay; assay type: functional, cell-based
[10] = tested on: A498; assay: Growth inhibition of human A498 cells incubated for 48 hrs by sulforhodamine B assay; assay type: functional, cell-based

Glycogen synthase kinase-3 beta, sequence (P49841 whole entry, looked up, the tested form may be a part): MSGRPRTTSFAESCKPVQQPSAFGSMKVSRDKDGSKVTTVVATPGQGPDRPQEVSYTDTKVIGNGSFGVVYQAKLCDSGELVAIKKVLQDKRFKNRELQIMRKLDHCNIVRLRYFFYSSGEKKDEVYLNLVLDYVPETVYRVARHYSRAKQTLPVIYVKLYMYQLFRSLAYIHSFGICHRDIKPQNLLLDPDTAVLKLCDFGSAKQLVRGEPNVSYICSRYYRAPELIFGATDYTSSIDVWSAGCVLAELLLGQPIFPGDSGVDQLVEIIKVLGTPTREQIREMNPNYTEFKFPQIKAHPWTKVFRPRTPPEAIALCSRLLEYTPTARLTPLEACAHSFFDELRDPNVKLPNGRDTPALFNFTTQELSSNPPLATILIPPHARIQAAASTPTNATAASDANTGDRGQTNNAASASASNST

CN1CCN(CCO/N=C2/C(=C3/C(=O)Nc4ccccc43)Nc3ccccc32)CC1 was tested, and the inhibition [1] was “inactive”, the inhibition [2] was “inactive” and the inhibition [3] was “inactive”. For the same compound, the Activity [4] was “Active”, the “growth inhibition (GI)” value [5] was “Active” and the “growth inhibition (GI)” value [6] was “Active”. For the same compound, the “growth inhibition (GI)” value [7] was “Active”, the “growth inhibition (GI)” value [8] was “Active” and the “growth inhibition (GI)” value [9] was “Active”. For the same compound, the “growth inhibition (GI)” value [10] was “Active”.
